Columns and labels:
Settings in all cases: stereoisomer not certain
[1] = target: OR4D6 (Homo sapiens) (UniProt Q8NGJ1)
Outline: (§1)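 Each entry records the cell line, G-protein, co-transfected protein and tags used. Methods varied with the source, often transient luciferase assays in mammalian cell lines. A receptor–molecule pair is called responsive (active) if the original authors judged its signal statistically different from baseline and non-responsive (inactive) otherwise.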

[2] = tested on: OR4D6
Outline: as §1

[3] = target: OR4D9 (Homo sapiens) (UniProt Q8NGE8)
Outline: as §1

[4] = target: OR4E2 (Homo sapiens) (UniProt Q8NGC2)
Outline: as §1

[5] = tested on: OR4E2 A119T
Outline: as §1

[6] = tested on: OR4E2
Outline: as §1

[7] = target: OR4F15 (Homo sapiens) (UniProt Q8NGB8)
Outline: as §1

[8] = target: OR4F17 (Homo sapiens) (UniProt Q8NGA8)
Outline: as §1

[9] = target: OR4F21 (Homo sapiens) (UniProt O95013)
Outline: as §1

[10] = target: OR4F3 (Homo sapiens) (UniProt Q6IEY1)
Outline: as §1

[11] = target: OR4F4 (Homo sapiens) (UniProt Q96R69)
Outline: as §1

[12] = target: OR4F5 (Homo sapiens) (UniProt Q8NH21)
Outline: as §1

[13] = tested on: OR4F5 T141A Q293R
Outline: as §1

[14] = target: OR4F6 (Homo sapiens) (UniProt Q8NGB9)
Outline: as §1

[15] = target: OR4K1 (Homo sapiens) (UniProt Q8NGD4)
Outline: as §1

[16] = tested on: OR4K1 R304H
Outline: as §1

[17] = target: OR4K13 (Homo sapiens) (UniProt Q8NH42)
Outline: as §1

[18] = target: OR4K14 (Homo sapiens) (UniProt Q8NGD5)
Outline: as §1

[19] = target: OR4E1 (Homo sapiens) (UniProt P0C645)
Outline: as §1

[20] = target: OR4K15 (Homo sapiens) (UniProt Q8NH41)
Outline: as §1

Measured: odorant receptor agonist call

OR4E2 (Homo sapiens), sequence (Q8NGC2 whole entry): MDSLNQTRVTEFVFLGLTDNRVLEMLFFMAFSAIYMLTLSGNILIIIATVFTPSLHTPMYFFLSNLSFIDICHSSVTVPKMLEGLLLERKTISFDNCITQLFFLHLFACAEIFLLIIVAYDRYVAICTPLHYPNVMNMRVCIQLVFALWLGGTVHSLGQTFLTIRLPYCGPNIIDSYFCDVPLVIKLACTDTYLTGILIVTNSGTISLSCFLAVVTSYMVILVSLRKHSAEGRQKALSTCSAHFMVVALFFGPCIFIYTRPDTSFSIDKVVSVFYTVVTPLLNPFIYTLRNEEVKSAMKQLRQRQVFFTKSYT
OR4D6 (Homo sapiens), sequence (Q8NGJ1 whole entry): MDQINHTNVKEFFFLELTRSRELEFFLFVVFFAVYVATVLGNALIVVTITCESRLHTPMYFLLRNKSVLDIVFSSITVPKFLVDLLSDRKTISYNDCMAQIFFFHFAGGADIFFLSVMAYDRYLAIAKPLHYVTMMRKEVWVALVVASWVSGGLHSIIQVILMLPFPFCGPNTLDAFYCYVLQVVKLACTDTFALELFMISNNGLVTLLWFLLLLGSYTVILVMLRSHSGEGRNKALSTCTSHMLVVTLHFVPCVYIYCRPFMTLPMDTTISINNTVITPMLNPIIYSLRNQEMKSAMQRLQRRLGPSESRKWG
OR4F15 (Homo sapiens), sequence (Q8NGB8 whole entry): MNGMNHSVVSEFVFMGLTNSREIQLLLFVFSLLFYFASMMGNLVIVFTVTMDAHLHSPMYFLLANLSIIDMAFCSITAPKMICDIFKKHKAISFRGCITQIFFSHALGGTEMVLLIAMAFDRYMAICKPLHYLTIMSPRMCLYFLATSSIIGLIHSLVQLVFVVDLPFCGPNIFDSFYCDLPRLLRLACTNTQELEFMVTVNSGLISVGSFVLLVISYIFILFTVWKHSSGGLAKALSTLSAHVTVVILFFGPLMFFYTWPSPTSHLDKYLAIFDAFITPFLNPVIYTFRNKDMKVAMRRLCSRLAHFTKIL
OR4F17 (Homo sapiens), sequence (Q8NGA8 whole entry): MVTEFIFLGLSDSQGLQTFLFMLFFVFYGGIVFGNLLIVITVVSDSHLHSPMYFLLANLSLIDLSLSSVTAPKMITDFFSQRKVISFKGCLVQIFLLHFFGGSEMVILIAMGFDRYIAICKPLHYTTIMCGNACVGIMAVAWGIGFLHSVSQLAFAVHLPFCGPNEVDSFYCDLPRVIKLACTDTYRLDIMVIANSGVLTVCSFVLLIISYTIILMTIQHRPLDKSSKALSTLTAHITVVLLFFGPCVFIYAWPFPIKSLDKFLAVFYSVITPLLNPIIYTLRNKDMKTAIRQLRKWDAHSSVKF
OR4K14 (Homo sapiens), sequence (Q8NGD5 whole entry): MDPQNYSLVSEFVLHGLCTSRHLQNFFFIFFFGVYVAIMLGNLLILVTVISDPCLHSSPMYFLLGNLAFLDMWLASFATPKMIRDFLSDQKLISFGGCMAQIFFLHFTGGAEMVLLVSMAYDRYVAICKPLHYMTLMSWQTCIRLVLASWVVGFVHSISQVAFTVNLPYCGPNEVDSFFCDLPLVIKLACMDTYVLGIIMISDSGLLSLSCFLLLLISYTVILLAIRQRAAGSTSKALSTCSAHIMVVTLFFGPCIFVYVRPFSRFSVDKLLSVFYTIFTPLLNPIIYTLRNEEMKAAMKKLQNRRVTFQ
OR4F3 (Homo sapiens), sequence (Q6IEY1 whole entry): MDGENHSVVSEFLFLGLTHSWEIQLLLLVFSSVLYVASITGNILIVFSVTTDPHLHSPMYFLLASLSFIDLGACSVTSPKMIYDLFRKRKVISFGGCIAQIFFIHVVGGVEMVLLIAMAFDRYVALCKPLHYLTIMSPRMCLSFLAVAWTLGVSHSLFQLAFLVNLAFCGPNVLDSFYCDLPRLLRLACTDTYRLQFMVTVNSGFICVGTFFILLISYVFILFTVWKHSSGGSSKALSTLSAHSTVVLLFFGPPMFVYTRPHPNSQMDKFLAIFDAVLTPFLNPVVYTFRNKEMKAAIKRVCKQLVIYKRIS
OR4D9 (Homo sapiens), sequence (Q8NGE8 whole entry): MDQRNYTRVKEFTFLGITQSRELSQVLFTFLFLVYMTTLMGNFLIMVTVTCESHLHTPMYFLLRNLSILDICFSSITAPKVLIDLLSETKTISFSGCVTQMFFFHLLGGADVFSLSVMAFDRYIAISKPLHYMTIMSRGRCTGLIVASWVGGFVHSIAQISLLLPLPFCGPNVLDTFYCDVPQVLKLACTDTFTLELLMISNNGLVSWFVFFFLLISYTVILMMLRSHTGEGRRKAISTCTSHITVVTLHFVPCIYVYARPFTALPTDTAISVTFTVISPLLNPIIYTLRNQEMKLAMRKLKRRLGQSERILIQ
OR4F5 (Homo sapiens), sequence (Q8NH21 whole entry): as the sequence (Q8NGA8 whole entry) above, with G15E, A141T, P160L counted along it
OR4F4 (Homo sapiens), sequence (Q96R69 whole entry): as the sequence (Q8NGA8 whole entry) above, with G15E, R221C, Q293R counted along it
OR4K1 (Homo sapiens), sequence (Q8NGD4 whole entry): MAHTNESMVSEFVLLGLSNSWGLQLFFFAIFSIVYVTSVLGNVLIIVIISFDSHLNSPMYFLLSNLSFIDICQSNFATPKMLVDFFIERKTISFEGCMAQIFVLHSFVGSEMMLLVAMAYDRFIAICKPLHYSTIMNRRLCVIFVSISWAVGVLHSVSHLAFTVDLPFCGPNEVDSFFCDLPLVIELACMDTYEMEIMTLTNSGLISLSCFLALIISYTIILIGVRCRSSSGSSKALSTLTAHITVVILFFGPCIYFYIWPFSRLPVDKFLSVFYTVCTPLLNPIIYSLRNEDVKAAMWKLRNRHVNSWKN
OR4K13 (Homo sapiens), sequence (Q8NH42 whole entry): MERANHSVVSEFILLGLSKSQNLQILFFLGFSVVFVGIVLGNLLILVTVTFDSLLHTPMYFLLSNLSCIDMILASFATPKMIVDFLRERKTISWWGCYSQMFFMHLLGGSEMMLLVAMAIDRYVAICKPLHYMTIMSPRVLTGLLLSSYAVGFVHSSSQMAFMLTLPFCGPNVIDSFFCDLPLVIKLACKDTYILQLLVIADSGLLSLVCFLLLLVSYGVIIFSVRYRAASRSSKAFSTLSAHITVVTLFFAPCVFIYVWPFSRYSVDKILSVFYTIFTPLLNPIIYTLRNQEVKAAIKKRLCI
OR4F6 (Homo sapiens), sequence (Q8NGB9 whole entry): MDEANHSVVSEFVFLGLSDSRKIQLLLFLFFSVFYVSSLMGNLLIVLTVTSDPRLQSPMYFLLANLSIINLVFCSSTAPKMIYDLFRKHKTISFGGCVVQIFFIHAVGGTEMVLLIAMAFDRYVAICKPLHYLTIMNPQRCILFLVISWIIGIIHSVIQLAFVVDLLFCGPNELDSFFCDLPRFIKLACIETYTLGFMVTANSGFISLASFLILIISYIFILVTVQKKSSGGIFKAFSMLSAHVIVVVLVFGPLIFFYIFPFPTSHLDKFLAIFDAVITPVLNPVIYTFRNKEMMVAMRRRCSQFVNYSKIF
OR4F21 (Homo sapiens), sequence (O95013 whole entry): as the sequence (Q6IEY1 whole entry) above, with L44F, V107I, R310K counted along it
OR4D6, sequence (as listed by the source): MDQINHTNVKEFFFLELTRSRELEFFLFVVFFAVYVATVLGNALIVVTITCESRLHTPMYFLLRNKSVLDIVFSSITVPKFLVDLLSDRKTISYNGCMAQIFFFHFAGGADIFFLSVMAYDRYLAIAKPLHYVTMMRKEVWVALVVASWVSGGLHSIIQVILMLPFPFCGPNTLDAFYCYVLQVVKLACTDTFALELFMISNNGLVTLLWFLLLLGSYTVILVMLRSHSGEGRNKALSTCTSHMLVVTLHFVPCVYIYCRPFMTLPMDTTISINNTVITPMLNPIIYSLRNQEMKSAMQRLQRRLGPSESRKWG
OR4E2 A119T, sequence (as listed by the source, stated change not applied): as the sequence (Q8NGC2 whole entry) above, with V118M, A119T, Q234R counted along it
OR4K15 (Homo sapiens), sequence (Q8NH41 whole entry): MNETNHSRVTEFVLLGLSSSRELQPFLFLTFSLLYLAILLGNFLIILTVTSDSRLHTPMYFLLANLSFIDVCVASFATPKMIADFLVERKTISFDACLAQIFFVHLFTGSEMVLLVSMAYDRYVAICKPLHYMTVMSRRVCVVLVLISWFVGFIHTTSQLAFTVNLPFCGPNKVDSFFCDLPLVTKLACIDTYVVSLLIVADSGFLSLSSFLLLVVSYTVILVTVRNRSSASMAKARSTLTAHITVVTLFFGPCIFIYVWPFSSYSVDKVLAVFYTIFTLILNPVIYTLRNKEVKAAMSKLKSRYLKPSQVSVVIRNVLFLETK
OR4E2, sequence (as listed by the source): as the sequence (Q8NGC2 whole entry) above, with V118M, Q234R counted along it
OR4E1 (Homo sapiens), sequence (P0C645 whole entry): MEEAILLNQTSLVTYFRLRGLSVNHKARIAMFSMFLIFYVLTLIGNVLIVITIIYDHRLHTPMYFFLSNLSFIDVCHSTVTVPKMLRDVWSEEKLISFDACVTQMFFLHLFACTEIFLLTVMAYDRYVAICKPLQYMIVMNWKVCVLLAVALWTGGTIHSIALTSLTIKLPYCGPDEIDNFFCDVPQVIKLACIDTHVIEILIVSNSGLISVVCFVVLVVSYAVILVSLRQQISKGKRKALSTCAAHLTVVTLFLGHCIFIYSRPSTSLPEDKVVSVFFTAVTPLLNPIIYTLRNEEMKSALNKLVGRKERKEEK
OR4K1 R304H, sequence (as listed by the source, stated change not applied): as the sequence (Q8NGD4 whole entry) above, with R304H counted along it

C=CCOC(=O)Cc1ccccc1
not listed: [19] | [20]
inactive: all other assays above

Cc1c([N+](=O)[O-])c(C)c([N+](=O)[O-])c(C(C)(C)C)c1[N+](=O)[O-]
not listed: [2] | [5] | [6] | [13] | [16]
inactive: all other assays above
